Test results as given in ChEMBL document CHEMBL4043106, “Selective opioid growth factor receptor antagonists based on a stilbene isostere” (Bioorg Med Chem, 2017).
Calls of active or inactive are those of the source. The rule behind the calls is not given here.

Tests used:
[1] = organism: Chlorocebus aethiops; assay: Antagonist activity at OGFR in African green monkey COS7 cells harboring OGF assessed as increase in cell growth at 1 uM after 72 hrs by hemacytometric method
Summary of the method: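 COS-7 cells grown in DMEM with 10% fetal calf serum and antibiotics at 37°C, 5% CO2. Seeded at 20,000 cells/well and counted 24 h later as time 0. Treated with 1 μM compound or sterile water vehicle; growth counted at 72 h.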

[2] = target: T1, Opioid growth factor receptor (Homo sapiens) (UniProt Q9NZT2); assay: Antagonist activity at OGFR in human SKOV3 cells assessed as cell growth inhibition at 10 uM treated as pulsed dose of 6 hrs every other day by hemacytometric method; format: cell-based
T1 sequence (whole entry): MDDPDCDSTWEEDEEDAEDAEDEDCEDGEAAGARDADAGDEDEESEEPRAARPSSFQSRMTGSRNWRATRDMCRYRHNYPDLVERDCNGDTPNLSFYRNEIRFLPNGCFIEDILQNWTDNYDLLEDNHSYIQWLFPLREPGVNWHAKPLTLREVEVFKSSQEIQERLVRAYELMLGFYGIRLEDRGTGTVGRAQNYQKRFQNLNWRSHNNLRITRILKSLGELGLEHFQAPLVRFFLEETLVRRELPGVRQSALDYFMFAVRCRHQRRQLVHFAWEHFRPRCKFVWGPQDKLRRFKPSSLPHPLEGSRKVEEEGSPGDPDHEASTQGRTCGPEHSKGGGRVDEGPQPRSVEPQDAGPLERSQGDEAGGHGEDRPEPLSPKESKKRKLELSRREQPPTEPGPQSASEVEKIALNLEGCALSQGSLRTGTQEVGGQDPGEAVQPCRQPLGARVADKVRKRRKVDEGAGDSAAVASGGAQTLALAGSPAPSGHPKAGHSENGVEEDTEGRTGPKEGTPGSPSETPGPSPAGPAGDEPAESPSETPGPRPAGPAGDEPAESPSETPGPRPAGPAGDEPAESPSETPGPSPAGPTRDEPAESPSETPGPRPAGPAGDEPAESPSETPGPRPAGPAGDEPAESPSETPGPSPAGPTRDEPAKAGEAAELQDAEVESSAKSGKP
Summary of the method: (§1)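 SKOV-3 ovarian cancer cells in RPMI 1640 with 10% fetal calf serum and antibiotics at 37°C, 5% CO2. Seeded at 20,000 cells/well and counted after 24 h for time 0. Compound or sterile water given either continuously (24 h daily) or pulsed for 6 h every 48 h. Cells counted at 96 and 120 h; concentration series used for the dose-response.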

[3] = target: Delta-type opioid receptor (Homo sapiens) (UniProt P41143); assay: Agonist activity at human delta opioid receptor assessed as beta-arrestin recruitment up to 5 uM after 180 mins by chemiluminescence assay
Summary of the method: (§2)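 Commercial β-arrestin kit using cells transfected with human MOR, DOR or KOR. Cells plated and held 48 h at 37°C in 5% CO2. Compound added for 180 min at 37°C, starting at 5 μM with 1:3 serial dilutions. Reference agonists were DADLE (DOR), Met5-enkephalin (MOR) and dynorphin A (KOR). Detection reagent then added for 1 h at room temperature in the dark; chemiluminescence read.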

[4] = target: T2, Kappa-type opioid receptor (Homo sapiens, UniProt P41145); assay: Agonist activity at human kappa opioid receptor assessed as beta-arrestin recruitment up to 5 uM after 180 mins by chemiluminescence assay; details: 3 h; summary of the method: as §2
[5] = target: T1, Opioid growth factor receptor (Homo sapiens); assay: Antagonist activity at OGFR in human SKOV3 cells assessed as increase in cell growth at 10 uM after 24 hrs by hemacytometric method; format: cell-based; summary of the method: as §1
[6] = target: Delta-type opioid receptor (Homo sapiens) (UniProt P41143); assay: Antagonist activity at delta opioid receptor (unknown origin) up to 10 uM by GTPgammaS functional assay
Summary of the method: (§3)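 GTPγS functional assay at KOR, DOR and MOR, run in both agonist and antagonist modes, with test concentrations up to 10 μM.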

[7] = target: Delta-type opioid receptor (Homo sapiens) (UniProt P41143); assay: Agonist activity at delta opioid receptor (unknown origin) up to 10 uM by GTPgammaS functional assay; summary of the method: as §3
[8] = target: T3, Mu-type opioid receptor (Homo sapiens, UniProt P35372); assay: Agonist activity at human mu opioid receptor assessed as beta-arrestin recruitment up to 5 uM after 180 mins by chemiluminescence assay; summary of the method: as §2
[9] = target: T3, Mu-type opioid receptor; assay: Antagonist activity at mu opioid receptor (unknown origin) up to 10 uM by GTPgammaS functional assay; summary of the method: as §3
[10] = target: T2, Kappa-type opioid receptor; assay: Antagonist activity at kappa opioid receptor (unknown origin) up to 10 uM by GTPgammaS functional assay; summary of the method: as §3
[11] = target: T3, Mu-type opioid receptor; assay: Agonist activity at mu opioid receptor (unknown origin) up to 10 uM by GTPgammaS functional assay; summary of the method: as §3
[12] = target: T2, Kappa-type opioid receptor; assay: Agonist activity at kappa opioid receptor (unknown origin) up to 10 uM by GTPgammaS functional assay; summary of the method: as §3
[13] = target: T1, Opioid growth factor receptor (Homo sapiens); assay: Antagonist activity at OGFR in human SKOV3 cells assessed as cell growth inhibition at 5 to 10 uM treated as pulsed dose of 6 hrs every other day measured at 120 hrs post dose by hemacytometric method; format: cell-based; summary of the method: as §1
[14] = organism: Chlorocebus aethiops; assay: Antagonist activity at OGFR in African green monkey COS7 cells harboring OGF assessed as increase in cell growth at 1 uM after 72 hrs by BrdU incorporation assay
Summary of the method: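 COS-7 cells on coverslips exposed to compound (1 μM) for 24 h. BrdU added in fresh DMEM for 3 h, then cells stained with DAPI counterstain. At least 100 cells per treatment scored blind for BrdU incorporation; growth evaluated at 72 h.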

[15] = target: T1, Opioid growth factor receptor (Homo sapiens); assay: Antagonist activity at OGFR in human SKOV3 cells assessed as increase in cell growth at 0.1 to 10 uM treated continuously for 24 hrs measured at 120 hrs post dose by hemacytometric method; format: cell-based; summary of the method: as §1
[16] = target: T1, Opioid growth factor receptor (Homo sapiens); assay: Antagonist activity at OGFR in human SKOV3 cells assessed as cell growth inhibition at 10 uM treated as pulsed dose of 6 hrs every other day measured at 120 hrs post dose by hemacytometric method; format: cell-based; summary of the method: as §1

Chain of Delta-type opioid receptor (Homo sapiens) (P41143 whole entry): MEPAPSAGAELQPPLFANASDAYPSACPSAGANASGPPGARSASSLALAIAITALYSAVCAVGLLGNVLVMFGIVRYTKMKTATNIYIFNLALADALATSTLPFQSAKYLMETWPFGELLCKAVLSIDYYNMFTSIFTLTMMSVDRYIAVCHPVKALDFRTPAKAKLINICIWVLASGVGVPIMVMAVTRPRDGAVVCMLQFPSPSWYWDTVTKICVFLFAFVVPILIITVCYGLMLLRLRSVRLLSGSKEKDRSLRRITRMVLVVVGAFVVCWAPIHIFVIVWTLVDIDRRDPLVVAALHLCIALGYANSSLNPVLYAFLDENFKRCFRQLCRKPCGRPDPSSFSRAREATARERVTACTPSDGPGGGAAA
T3 sequence (P35372 whole entry): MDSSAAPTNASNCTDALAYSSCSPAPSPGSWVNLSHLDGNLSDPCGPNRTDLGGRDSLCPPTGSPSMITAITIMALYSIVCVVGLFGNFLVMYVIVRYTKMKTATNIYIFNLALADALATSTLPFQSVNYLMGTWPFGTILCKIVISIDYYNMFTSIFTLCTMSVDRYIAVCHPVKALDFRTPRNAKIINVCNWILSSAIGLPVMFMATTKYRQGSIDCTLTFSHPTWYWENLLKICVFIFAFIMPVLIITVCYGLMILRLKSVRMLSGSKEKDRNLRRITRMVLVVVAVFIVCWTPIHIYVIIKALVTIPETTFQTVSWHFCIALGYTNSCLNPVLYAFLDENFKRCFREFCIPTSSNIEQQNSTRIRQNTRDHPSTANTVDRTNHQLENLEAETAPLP
T2 sequence (P41145 whole entry): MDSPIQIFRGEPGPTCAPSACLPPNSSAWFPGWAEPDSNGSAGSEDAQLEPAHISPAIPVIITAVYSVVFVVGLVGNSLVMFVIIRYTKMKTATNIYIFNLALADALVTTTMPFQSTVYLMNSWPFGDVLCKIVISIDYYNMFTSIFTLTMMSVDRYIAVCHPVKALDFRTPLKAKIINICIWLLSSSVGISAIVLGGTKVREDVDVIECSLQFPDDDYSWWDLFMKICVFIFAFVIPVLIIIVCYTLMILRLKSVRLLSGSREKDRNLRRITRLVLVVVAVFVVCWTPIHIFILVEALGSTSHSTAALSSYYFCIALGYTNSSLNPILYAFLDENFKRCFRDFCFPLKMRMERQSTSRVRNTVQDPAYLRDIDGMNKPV

Row | Structure (SMILES) | Cell growth increase (active/not active) [1] | growth inhibition (GI) [2] | Activity [3] | Activity [4] | inhibition [5] | inhibition [6] | Activity [7] | Activity [8] | inhibition (INH) [9] | inhibition [10] | Activity [11] | Activity [12] | growth inhibition (GI) [13] | inhibition [14] | inhibition [15] | growth inhibition (GI) [16]
1 | COc1cc(/C=C/c2ccc(O)c(O)c2CC=C(C)C)c(C/C=C(\C)CCC=C(C)C)c(OC)c1 | Active |  |  |  |  |  |  |  |  |  |  |  |  |  |  | 
2 | COc1cc(NC(=O)c2ccc(O)c(O)c2CC=C(C)C)c(C/C=C(\C)CCC=C(C)C)c(OC)c1 | Active | Active | inactive | Not Active | Active | inactive | inactive | inactive | Not Active | inactive | inactive | Not Active |  |  |  | 
3 | COc1cc(OC)c(C/C=C(\C)CCC=C(C)C)c(C(=O)Nc2cc(O)c(O)c(CC=C(C)C)c2)c1 |  | Active | inactive | Not Active | Active | inactive | inactive | inactive | Not Active | inactive | inactive | Not Active | Active | Active | Active | 
4 | COc1cc(NC(=O)c2cc(O)c(O)c(CC=C(C)C)c2)c(C/C=C(\C)CCC=C(C)C)c(OC)c1 | Active |  | inactive | Not Active |  | inactive | inactive | inactive | Not Active | inactive | inactive | Not Active |  |  |  | 
5 | COc1cc(/C=C/c2cc(O)c(O)c(CC=C(C)C)c2)c(C/C=C(\C)CCC=C(C)C)c(OC)c1 | inactive |  |  |  |  |  |  |  |  |  |  |  |  |  |  | 
6 | COc1cc(OC)c(C/C=C(\C)CCC=C(C)C)c(C(=O)Nc2ccc(O)c(O)c2CC=C(C)C)c1 |  | Active | inactive | Not Active | Active | inactive | inactive | inactive | Not Active | inactive | inactive | Not Active |  | inactive |  | Active
7 | O=C1CC[C@@]2(O)[C@H]3Cc4ccc(O)c5c4[C@@]2(CCN3CC2CC2)[C@H]1O5 | Active | Active |  |  |  |  |  |  |  |  |  |  |  |  |  | 
